Test results as given in ChEMBL document CHEMBL4270573, “Novel nicotinoyl pyrazoline derivates bearing N-methyl indole moiety as antitumor agents: Design, synthesis and evaluation” (Eur J Med Chem, 2018).
Activity calls are given as the source filed them. No cut-off for these calls is given here.

Experiments:
[1] = test system: HeLa; test: Cell cycle arrest in human HeLa cells assessed as accumulation at G0/G1 phase at 0.040 uM after 24 hrs by propidium iodide staining based flow cytometric analysis (reference value: 66.26%); type: functional
Procedure, shortened: (§1)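 HepG2 and HeLa cells were exposed to 0, 0.020, 0.040, 0.060, 0.080 or 0.10 µM for 6, 12 or 24 h. DNA content was stained with propidium iodide and analysed by flow cytometry to give the percentage of cells in G0/G1, S and G2/M phases; sub-G1 cells were also recorded.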

[2] = test system: HepG2; test: Cell cycle arrest in human HepG2 cells assessed as accumulation at G2/M phase at 0.10 uM after 24 hrs by propidium iodide staining based flow cytometric analysis (reference value: 20.17%); type: functional; procedure, shortened: as §1
[3] = test system: Mus musculus; test: Nephrotoxicity in nude mouse xenografted with human HeLa cells assessed as necrosis in kidney at 10 to 20 mg/kg, ip after 14 days by hematoxylin and eosin staining based microscopic analysis; type: toxicity, organism-based; conditions: in vivo, 336 h
[4] = test system: HeLa; test: Cell cycle arrest in human HeLa cells assessed as accumulation at G2/M phase at 0.060 uM after 24 hrs by propidium iodide staining based flow cytometric analysis (reference value: 17.72%); type: functional; procedure, shortened: as §1
[5] = test system: HepG2; test: Induction of apoptosis in human HepG2 cells assessed as early apoptotic cells at 0.040 uM after 24 hrs by Annexin V-FITC/propidium iodide staining based flow cytometric analysis (reference value: 2.31%); type: functional
Procedure, shortened: (§2)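 HepG2 and HeLa cells were exposed to 0, 0.02, 0.040, 0.060, 0.080 and 0.10 µM for 6, 12 and 24 h. Cells were double-stained with Annexin V-FITC/PI and read by flow cytometry. Apoptotic rate was the percentage of FITC-positive cells, counting early plus late apoptotic.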

[6] = target: T1, Tubulin (Homo sapiens) (UniProt P68371+Q9H4B7+P0DPH7+P68366+Q13509+Q71U36+P04350+Q3ZCM7+P07437+P68363+Q9BQE3+Q6PEY2+Q13885+Q9BVA1+Q9BUF5); test: Inhibition of tubulin polymerization in human HeLa cells assessed as abnormal microtubule network formation at 0.04 to 0.1 uM after 12 hrs by DAPI staining based immunofluorescence confocal laser scanning microscopic analysis; type: cell-based
[7] = test system: HepG2; test: Cell cycle arrest in human HepG2 cells assessed as accumulation at G2/M phase at 0.080 uM after 24 hrs by propidium iodide staining based flow cytometric analysis (reference value: 20.17%); type: functional; procedure, shortened: as §1
[8] = Selectivity index, ratio of CC50 for HEK293T cells to GI50 for human MCF7 cells; type: toxicity; conditions: HEK293T cells and MCF7 cells, read-out: Selectivity Index
Procedure, shortened: (§3)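 Ratio CC50/GI50: CC50 is the concentration reducing non-tumour 293T cell proliferation by 50%; GI50 is the concentration reducing cancer cell proliferation by 50%.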

[9] = test system: HepG2; test: Cell cycle arrest in human HepG2 cells assessed as accumulation at S phase at 0.060 uM after 24 hrs by propidium iodide staining based flow cytometric analysis (reference value: 20.40%); type: functional; procedure, shortened: as §1
[10] = test system: HepG2; test: Cell cycle arrest in human HepG2 cells assessed as accumulation at G0/G1 phase at 0.10 uM after 24 hrs by propidium iodide staining based flow cytometric analysis (reference value: 55.63%); type: functional; procedure, shortened: as §1
[11] = test system: Mus musculus; test: Toxicity in nude mouse xenografted with human HeLa cells assessed as change in mouse spleen weight at 10 to 20 mg/kg, ip after 14 days; type: organism-based; conditions: in vivo, 336 h
[12] = test system: HepG2; test: Induction of apoptosis in human HepG2 cells assessed as viable cells at 0.040 uM after 24 hrs by Annexin V-FITC/propidium iodide staining based flow cytometric analysis (reference value: 94.5%); type: functional; conditions: HepG2, 24 h, read-out: Activity; procedure, shortened: as §2
[13] = test system: HeLa; test: Induction of apoptosis in human HeLa cells assessed as necrotic cells at 0.060 uM after 24 hrs by Annexin V-FITC/propidium iodide staining based flow cytometric analysis (reference value: 0.242%); type: functional; procedure, shortened: as §2
[14] = test system: HeLa; test: Cell cycle arrest in human HeLa cells assessed as accumulation at S phase at 0.040 uM after 24 hrs by propidium iodide staining based flow cytometric analysis (reference value: 17.46%); type: functional; procedure, shortened: as §1
[15] = test system: Mus musculus; test: Toxicity in nude mouse xenografted with human HeLa cells assessed as morphological changes in spleen cells at 10 to 20 mg/kg, ip after 14 days by hematoxylin and eosin staining based microscopic analysis; type: organism-based; conditions: in vivo, 336 h
[16] = test system: HeLa; test: Antitumor activity against human HeLa cells xenografted in nude mouse assessed as tumor volume at 10 mg/kg, ip after 14 days (reference value: 2292.17 mm3); type: functional
[17] = test system: HepG2; test: Induction of apoptosis in human HepG2 cells assessed as viable cells at 0.10 uM after 24 hrs by Annexin V-FITC/propidium iodide staining based flow cytometric analysis (reference value: 94.5%); type: functional; conditions: HepG2, 24 h, read-out: Activity; procedure, shortened: as §2
[18] = test system: HeLa; test: Cell cycle arrest in human HeLa cells assessed as accumulation at G0/G1 phase at 0.020 uM after 24 hrs by propidium iodide staining based flow cytometric analysis (reference value: 66.26%); type: functional; procedure, shortened: as §1
[19] = test system: HeLa; test: Induction of apoptosis in human HeLa cells assessed as early apoptotic cells at 0.020 uM after 24 hrs by Annexin V-FITC/propidium iodide staining based flow cytometric analysis (reference value: 6.17%); type: functional; procedure, shortened: as §2
[20] = target: T1, Tubulin (Homo sapiens); test: Inhibition of tubulin polymerization in human HepG2 cells assessed as abnormal microtubule network formation at 0.04 to 0.1 uM after 12 hrs by DAPI staining based immunofluorescence confocal laser scanning microscopic analysis; type: cell-based
[21] = Selectivity index, ratio of CC50 for HEK293T cells to GI50 for human A549 cells; type: toxicity; conditions: HEK293T cells and A549 cells, read-out: Selectivity Index; procedure, shortened: as §3
[22] = test system: HeLa; test: Induction of apoptosis in human HeLa cells assessed as early apoptotic cells at 0.080 uM after 24 hrs by Annexin V-FITC/propidium iodide staining based flow cytometric analysis (reference value: 6.17%); type: functional; procedure, shortened: as §2
[23] = test system: HepG2; test: Cell cycle arrest in human HepG2 cells assessed as accumulation at G2/M phase at 0.060 uM after 24 hrs by propidium iodide staining based flow cytometric analysis (reference value: 20.17%); type: functional; procedure, shortened: as §1
[24] = test system: HeLa; test: Antitumor activity against human HeLa cells xenografted in nude mouse assessed as necrosis of tumor cells at 10 to 20 mg/kg, ip after 14 days by hematoxylin and eosin staining based microscopic analysis; type: functional, organism-based
Procedure, shortened: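 Excised tumours and heart, liver, kidney and spleen were H&E-stained and examined microscopically. Tumour scoring covered cell arrangement and necrosis. Organ scoring covered inflammatory infiltration, edema, necrosis and cell morphology.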

[25] = test system: HeLa; test: Induction of apoptosis in human HeLa cells assessed as necrotic cells at 0.020 uM after 24 hrs by Annexin V-FITC/propidium iodide staining based flow cytometric analysis (reference value: 0.242%); type: functional; procedure, shortened: as §2
[26] = Inhibition of porcine brain tubulin polymerization measured over 30 mins; parameters: species or system Sus scrofa
[27] = test system: Mus musculus; test: Toxicity in nude mouse xenografted with human HeLa cells assessed as edema in spleen at 10 to 20 mg/kg, ip after 14 days by hematoxylin and eosin staining based microscopic analysis; type: organism-based; conditions: in vivo, 336 h
[28] = test system: Mus musculus; test: Toxicity in nude mouse xenografted with human HeLa cells assessed as change in mouse liver weight at 10 to 20 mg/kg, ip after 14 days; type: organism-based; conditions: in vivo, 336 h
[29] = test system: HepG2; test: Growth inhibition of human HepG2 cells after 48 hrs by MTT assay; type: functional; conditions: HepG2, 48 h
Procedure, shortened: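 Proliferation read-out; GI50 taken as the concentration giving 50% reduction of cancer cell proliferation.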

For `COc1cccc(C2=NN(C(=O)c3ccc(C)nc3)C(c3cn(C)c4ccc(OC)cc34)C2)c1` (centres undefined), the Activity [1] was 49.63%, the Activity [2] was 51.22% and the Activity [3] was “Non-Toxic”. For the same molecule, the Activity [4] was 65.43%, the Activity [5] was 7.34% and the inhibition [6] was “Active”. It also gave an Activity [7] of 50.73%, a selectivity ratio [8] of 3 to 10 and an Activity [9] of 22.17%. For the same molecule, the Activity [10] was 8.57%, the Activity [11] was “Non-Toxic” and the viability at 0.04 µM [12] was 84.2%. For the same molecule, the Activity [13] was 0.484%, the Activity [14] was 7.43% and the Activity [15] was “Non-Toxic”. For the same molecule, the Activity [16] was 1213.02 mm3, the viability at 0.1 µM [17] was 70.7% and the Activity [18] was 66.95%. The Activity [19] was 3.24%, the inhibition [20] was “Active” and the selectivity ratio [21] was 3 to 10. For the same molecule, the Activity [22] was 30.2%, the Activity [23] was 41.92% and the Activity [24] was “Active”. The Activity [25] was 0.12%, the IC50 [26] was 1600 nM and the Activity [27] was “Non-Toxic”. The Activity [28] was “Non-Toxic” and the GI50 [29] was 29 nM.
